Source: PubChem BioAssay (several laboratories)
Hits are enriched below; roughly 0.94% of the tested compounds scored in any of these assays.
GalR3 antagonist: human GalR3 antagonism | O60755 | HEK293 GalR3-CNG cAMP membrane potential fluorescence; galR3 body fused to GalR1 C-terminus | inhibition, % at 3 µM | actives 0.44% (n = 360,000);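 active = inhibition above the screen-wide average plus 3 SD, cut at about 13% in these data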;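 also: forskolin and galanin both at EC90 stimulate the cells; cAMP rise reported by CNG channel membrane potential dye signal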
GC-A act: GC-A (human) enzyme activation | HEK293 GC-A cells, cGMP TR-FRET, EC30 ANP; 0% at EC30 ANP, 100% saturating ANP | activation, % at 10 µM | actives 0.14% (n = 370,000); in the data active = activation above about 40%
Target sequence (P16066 whole entry, looked up): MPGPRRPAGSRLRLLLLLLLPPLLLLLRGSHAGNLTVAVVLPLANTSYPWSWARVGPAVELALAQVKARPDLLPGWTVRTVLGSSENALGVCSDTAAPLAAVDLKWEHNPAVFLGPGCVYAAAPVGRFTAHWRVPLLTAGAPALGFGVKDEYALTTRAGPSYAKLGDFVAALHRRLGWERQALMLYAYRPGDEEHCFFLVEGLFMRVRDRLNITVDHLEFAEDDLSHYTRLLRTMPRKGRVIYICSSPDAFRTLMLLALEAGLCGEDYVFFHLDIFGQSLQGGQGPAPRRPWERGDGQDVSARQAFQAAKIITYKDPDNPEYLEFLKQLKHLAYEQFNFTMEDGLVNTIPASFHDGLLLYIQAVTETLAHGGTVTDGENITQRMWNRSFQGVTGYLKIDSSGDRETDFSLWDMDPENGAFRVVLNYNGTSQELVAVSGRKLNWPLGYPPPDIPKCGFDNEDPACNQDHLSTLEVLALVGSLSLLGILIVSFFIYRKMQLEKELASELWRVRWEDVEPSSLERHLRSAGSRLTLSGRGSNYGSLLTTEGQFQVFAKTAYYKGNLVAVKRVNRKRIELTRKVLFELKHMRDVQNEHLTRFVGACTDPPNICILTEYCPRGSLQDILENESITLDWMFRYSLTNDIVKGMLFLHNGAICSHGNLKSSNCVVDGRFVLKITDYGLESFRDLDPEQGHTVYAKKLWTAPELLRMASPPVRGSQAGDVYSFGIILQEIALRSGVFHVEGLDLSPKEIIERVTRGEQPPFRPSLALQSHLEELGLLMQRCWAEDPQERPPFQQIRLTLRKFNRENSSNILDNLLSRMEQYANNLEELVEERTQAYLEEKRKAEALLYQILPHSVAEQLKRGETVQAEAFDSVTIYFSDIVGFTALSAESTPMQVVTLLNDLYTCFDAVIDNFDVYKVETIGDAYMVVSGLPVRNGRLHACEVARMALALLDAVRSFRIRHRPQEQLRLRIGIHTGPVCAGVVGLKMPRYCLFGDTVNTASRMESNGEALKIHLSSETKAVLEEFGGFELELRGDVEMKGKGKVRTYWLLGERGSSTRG
GC-B act: GC-B (human) receptor activation; P20594; HEK293-GC-B cells, CNP EC30, cGMP TR-FRET; 0% at EC30 CNP, 100% saturating CNP; activation, % at 10 µM; actives 0.11% (n = 370,000);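 active = activation at 10 µM reaching about 35% in either raw or pattern-adjusted values, limit read from the data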
Arrestin-AP2 inh: human beta-arrestin and AP2 interaction inhibition | FITC-arrestin peptide / GST-AP2 beads, flow cytometry; AP2 beta2 appendage carries R879A mutation | inhibition, % at 10 µM | actives 0.31% (n = 340,000);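 active = inhibition above a set limit, near 3 SD of compounds lacking own fluorescence, cut at about 54% in these data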
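System: GST-AP2 R879A glutathione beads. Medium: PBS with 0.05% Tween 20 and 0.1% BSA. Also added: FITC-arrestin peptide, 50 nM. Incubation: 12 min plus 1 h, RT. Measured by: high-throughput flow cytometry of beads, ex 488, em 535 nm. Evaluation: percent drop in bead-associated FITC signal.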
Large screens that a line does not name were inactive.

CC(=O)c1cccc(NC(=O)N2CCCCCC2)c1	none
C=C1C(=O)c2sccc2C(c2ccc(OC)c(OC)c2)C1COC(C)=O (centres undefined)	GalR3 antagonist 28.2
C[C@@H]1CCN(C2CC2)S(=O)(=O)c2c(cccc2N2CCC[C@@H]2CO)O1	none (no result: GalR3 antagonist, Arrestin-AP2 inh)
CCc1cccc(-n2c(C)cc(O)cc2=O)c1	none (no result: Arrestin-AP2 inh)
Cc1nc(-c2ccc(Cl)cc2)sc1C(=O)NNC(=O)C(C)C	GC-A act 43.1
Oc1ccc(C=Nc2ccccc2-c2nc3ccccc3[nH]2)cc1	GC-B act 44.9 (no result: Arrestin-AP2 inh)
CN(C)CCC(=O)c1ccc(Cl)cc1	GC-A act 62
c1cc2ccn(CC3CC3)c2cc1-c1ccc2ccn(CC3CC3)c2c1	GC-B act 38 (no result: GalR3 antagonist, Arrestin-AP2 inh)
COc1cc(Cl)ccc1OCc1cc(C(=O)N[C@H]2CCCCNC2=O)no1	GC-A act 60
Cc1ccc([C@@H]2[C@@H]3C(=O)N(c4ccccc4)C(=O)[C@@H]3[C@]3(C)C(=O)N(Cc4ccc(-c5ccccc5)cc4)CC(=O)N23)o1	GC-A act 49.1
O=C(OC1CCOC1=O)C1CCN(S(=O)(=O)c2ccc(Cl)c(C(F)(F)F)c2)CC1 (centres undefined)	GC-B act 51.4
O=C(OC1CCOC1=O)c1ccc(CO)cc1 (centres undefined)	none
Cc1ccc(/C=C2/SC(=S)N(C3CCCCC3)C2=O)o1	Arrestin-AP2 inh 62
O=c1c2c(n3nnnc3n1-c1ccccc1)-c1ccccc1CC21CCCC1	GalR3 antagonist 14
Cc1ccc(Nc2c(-c3ccc(C)o3)nc3cnccn23)cc1	GC-B act 40 (no result: GalR3 antagonist)
OCC1SC(O)C(O)C(O)C1O (centres undefined)	none (no result: Arrestin-AP2 inh)
O=C(Nc1cccc([N+](=O)[O-])c1)c1ccc2c(c1)C(=O)N(c1ccccn1)C2=O	GC-A act 42
Cc1cc(C(=O)O)c(C)o1	none (no result: GalR3 antagonist, Arrestin-AP2 inh)
CCCCOC(=O)CSc1nnc(-c2ccc(Cl)cc2Cl)o1	GC-A act 66.8
O=C(Nc1cccc(S(=O)(=O)Nc2ccc(Cl)cc2)c1)c1ccc(Cl)nc1	GalR3 antagonist 72.6
O=C(N/N=C/c1cccn1-c1ccc([N+](=O)[O-])cc1)c1cccnc1	none
CCSCc1nnc(SCC(=O)Nc2cccc(C(C)=O)c2)n1C	none
O=C(Nc1nc(-c2ccc3ccccc3c2)cs1)C1CCN(S(=O)(=O)c2cccs2)CC1	none
O=C(NNC(=O)c1ccncc1)c1ccncc1	none
COC(=O)c1sc(-c2ccc(Cl)cc2)cc1NC(=O)/C=C/C(=O)O	GC-A act 47
COc1ccccc1N1CCN(C2=NS(=O)(=O)c3ccccc32)CC1	none
O=S(=O)(c1ccccc1)N1CCN(S(=O)(=O)c2ccc(F)cc2)CC1	none
O=C(CCC(=O)c1ccc(F)cc1)OC1CCOC1=O (centres undefined)	GC-A act 56.2
Cc1ccc(C)c(N=Nc2ccc(O)c3ncccc23)c1	Arrestin-AP2 inh 103
CCn1ncc(Br)c1C(=O)Nc1ccc(F)c([N+](=O)[O-])c1	GC-B act 35.5
CC(=O)Nc1cccc(Oc2ncnc3scc(-c4ccc(C)cc4)c23)c1	GC-A act 55.4, GC-B act 58.5
CCn1c(C)c(C(C)=O)c(N2CCN(C(c3ccccc3)c3ccccc3)CC2)nc1=S	none
O=C(Cn1nc(Cl)nc1Cl)c1ccc(F)cc1	none
N#CCCn1cc(/C=N/NC(N)=S)c(-c2ccc(Br)cc2)n1	GC-B act 55.1
O=C1OCCC1Sc1nnc(-c2ccc(Cl)cc2Cl)o1 (centres undefined)	GC-A act 70
COc1cccc(Oc2cn[nH]c2-c2ccc(O)cc2O)c1	GC-A act 54.8
CCOC(=O)N1CCN(C(=O)c2ccc3nc(N4CCCCC4)sc3c2)CC1	none
COc1ccc(-c2nc3cnccn3c2Nc2ccc(C)cc2)cc1	GC-A act 61.7, GC-B act 48.4 (no result: GalR3 antagonist)
O=c1c2ccccc2sn1-c1ccc(S(=O)(=O)N2CCCCC2)cc1	none
COc1ccc(N(CC(=O)Nc2ccc(C)c(C)c2)S(=O)(=O)c2c(C)noc2C)cc1	none
Cn1cnc([N+](=O)[O-])c1Sc1nc(N)nc2c1ncn2Cc1ccccc1	GC-B act 44
O=C1C=CC(=Nc2ccc3c(c2)Cc2cc(F)ccc2-3)O1	GC-B act 35
N#Cc1nc(COc2ccc(-c3ccccc3)cc2)oc1NCCCN1CCOCC1	Arrestin-AP2 inh 83
COc1ccc(S(=O)(=O)N2CCCCCC2)cc1C(=O)NCc1ccco1	none
COC(=O)[C@]12C[C@H](CC(=O)NCc3cccs3)C(=O)N(Cc3ccccc3)C1=C[C@H](C(C)(C)C)O[C@@H]2C	none (no result: Arrestin-AP2 inh)
CC(=O)c1c(N2CCCC2)nc(=S)n(-c2ccccc2)c1C	none
CCn1ncc(Br)c1C(=O)Nc1ccc(F)cc1F	none
Cc1ccc(-c2cc(N)n(Cc3ccc(Cl)cc3)n2)cc1	GalR3 antagonist 89
CC(C)N1CCCCC(NC(=O)c2cccs2)C1=O (centres undefined)	none (no result: GalR3 antagonist, Arrestin-AP2 inh)
Cc1ccc(C2NC(=S)NC3=C2C(=O)CCC3)cc1 (centres undefined)	none
CC(C)CN1CN2CCc3ccccc3C2CS1(=O)=O (centres undefined)	none (no result: GalR3 antagonist, Arrestin-AP2 inh)
Cc1ccc(CN2CCCCC(NC(=O)c3ccc(Br)cc3)C2=O)cc1 (centres undefined)	none (no result: GalR3 antagonist, Arrestin-AP2 inh)
O=C(CSc1nnc(COc2ccc(Cl)cc2)o1)OC1CCCCC1	GC-A act 76.1
CCOC(=O)/C(C#N)=C\c1ccc(OCC(=O)Nc2ccc(C)cc2C)c(OC)c1	GC-A act 46.5
Cc1cc(C)c(C)c(S(=O)(=O)ON2C(=O)c3ccccc3C2=O)c1C	GC-A act 42, GC-B act 47
c1cncc(-c2nc(NCc3ccc4c(c3)OCO4)c3ccccc3n2)c1	GC-A act 53, GC-B act 59
COc1ccc(-c2nc(NC(=O)CSc3nnc4ccccn34)ns2)cc1	GC-B act 45 (no result: Arrestin-AP2 inh)
Cc1nn(C)c(C)c1NC(=O)COc1ccc(F)cc1Br	none
Cc1ccc(S(=O)(=O)N2CCOCC2)cc1C(=O)N1CCCC1	none
COc1cccc(Cn2cc(COC(=O)N3CCCC3)nn2)c1	none (no result: GalR3 antagonist, Arrestin-AP2 inh)
Cc1ccc(Nc2c(-c3ccco3)nc3nc(C)cc(C)n23)cc1	GC-A act 68
COC(=O)C1CCCN(C(=O)C2CCN(S(=O)(=O)c3cccc4cccnc34)CC2)C1 (centres undefined)	none (no result: GalR3 antagonist, Arrestin-AP2 inh)
O=S1(=O)CCC(N(N=Cc2ccco2)c2ccccc2)C1 (centres undefined)	none (no result: Arrestin-AP2 inh)
Cc1ccc(Nc2c(-c3cccnc3)nc3ccc(Br)cn23)cc1	GC-A act 45.5, GC-B act 43.7
Cc1cc(Br)c(NC(=O)COC(=O)CSc2nnc(-c3ccc(Cl)cc3)o2)c(Br)c1	GC-A act 60.1
O=C(Nc1nc(-c2cc3ccccc3o2)cs1)c1ccc(S(=O)(=O)N2CCCC2)cc1	none
CCn1c(CC(=O)Nc2ccc(Cl)cc2)nnc1SCC(=O)N1CCOCC1	none
